Here are results for ten compounds from ChEMBL document CHEMBL1629474, “Massive screening yields novel and selective Trypanosoma cruzi triosephosphate isomerase dimer-interface-irreversible inhibitors with anti-trypanosomal activity” (Eur J Med Chem, 2010).

Calls of active or inactive are those of the source. The rule behind the calls is not given here. Some results are limits rather than exact numbers.

Assay [1] concerns the target Triosephosphate isomerase, glycosomal (Trypanosoma cruzi) (UniProt P52270). The assay is described as follows: Inhibition of Trypanosoma cruzi triosephosphate isomerase at 100 uM after 2 hrs. Summed up:
(§1)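 Recombinant E. coli-expressed enzyme, dialyzed into 100 mM triethanolamine/10 mM EDTA pH 7.4, was incubated with compound (DMSO stock) in 100 mM triethanolamine, 10 mM EDTA, pH 7.4, 10% DMSO at 36 °C for 2 h. An aliquot was then assayed for activity (glyceraldehyde 3-phosphate to dihydroxyacetone phosphate, α-glycerol phosphate dehydrogenase-coupled) with 5 ng enzyme. Irreversible inhibition was scored as loss of activity; means of two experiments.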

Assay [2] shares this target. The assay is described as follows: Inhibition of Trypanosoma cruzi triosephosphate isomerase at 400 uM after 2 hrs. Summed up: as §1
A short description of assay [3]: Selectivity for Trypanosoma cruzi triosephosphate isomerase over human triosephosphate isomerase.
Assay [4] relates to Trypanosoma cruzi. The assay is described as follows: Antiparasitic activity against Trypanosoma cruzi T2 epimastigotes assessed as growth inhibition at 25 uM after 5 days. The format is functional. As to conditions: for inhibition of growth at 25 µM: T2, 120 h, read-out: GI. The procedure, abridged:
(§2)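 Late-log epimastigotes were grown axenically at 28 °C in BHI-tryptose with 5% fetal calf serum and seeded at 2×10^6/mL in medium containing compound (DMSO stock; final DMSO ≤1%, 1% DMSO control). Growth was read as A590 at day 0 and day 5. Inhibition = {1 − [(Ap − A0p)/(Ac − A0c)]} × 100. Means of two experiments.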

The test system of assay [5] is Trypanosoma cruzi. The experiment in a line: Antiparasitic activity against Trypanosoma cruzi CLB epimastigotes assessed as growth inhibition at 25 uM after 5 days. Format: functional. As to conditions: 120 h, read-out: GI. Summed up: as §2
Assay [6] concerns Trypanosoma cruzi. The experiment in a line: Antiparasitic activity against Trypanosoma cruzi CLB epimastigotes assessed as growth inhibition. Format: functional. To be noted: read-out: ID50 (the source's name). The procedure, abridged:
(§3)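 Epimastigotes were cultured at 28 °C in BHI-tryptose plus 5% fetal calf serum and seeded at 2×10^6/mL with increasing compound concentrations (from DMSO stock; final DMSO ≤1%). Growth was followed as A590 against untreated controls. ID50 was the concentration halving absorbance relative to controls. Means of two experiments.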

Assay [7] addresses Triosephosphate isomerase (Homo sapiens) (UniProt P60174). The assay is described as follows: Inhibition of human triosephosphate isomerase at 100 uM after 2 hrs. Summed up: as §1
The target of assay [8] is Triosephosphate isomerase, glycosomal (Trypanosoma cruzi, UniProt P52270). The experiment in a line: Inhibition of Trypanosoma cruzi triosephosphate isomerase after 2 hrs. The procedure, abridged:
as §1

The subject of assay [9] is Trypanosoma cruzi. The assay is described as follows: Antiparasitic activity against Trypanosoma cruzi T2 epimastigotes assessed as growth inhibition. Format: functional. To be noted: read-out: ID50 (the source's name). Summed up: as §3
In assay [10] the test system is Trypanosoma cruzi. The assay is described as follows: Antiparasitic activity against Trypanosoma cruzi Y epimastigotes assessed as growth inhibition at 25 uM after 5 days. Format: functional. To be noted: 120 h, read-out: GI. The procedure, abridged:
as §2

Assay [11] relates to Trypanosoma cruzi. The assay is described as follows: Antiparasitic activity against Trypanosoma cruzi Y epimastigotes assessed as growth inhibition. The format is functional. As to conditions: read-out: ID50 (the source's name). Summed up: as §3

Triosephosphate isomerase (Homo sapiens), sequence (P60174 whole entry): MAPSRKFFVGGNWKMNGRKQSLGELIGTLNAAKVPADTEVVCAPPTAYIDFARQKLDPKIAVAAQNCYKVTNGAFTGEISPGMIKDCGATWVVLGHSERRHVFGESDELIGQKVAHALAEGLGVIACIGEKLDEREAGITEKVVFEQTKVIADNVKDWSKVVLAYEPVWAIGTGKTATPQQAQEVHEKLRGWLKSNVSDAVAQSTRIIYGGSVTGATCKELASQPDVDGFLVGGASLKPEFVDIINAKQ
Triosephosphate isomerase, glycosomal, sequence (P52270 whole entry): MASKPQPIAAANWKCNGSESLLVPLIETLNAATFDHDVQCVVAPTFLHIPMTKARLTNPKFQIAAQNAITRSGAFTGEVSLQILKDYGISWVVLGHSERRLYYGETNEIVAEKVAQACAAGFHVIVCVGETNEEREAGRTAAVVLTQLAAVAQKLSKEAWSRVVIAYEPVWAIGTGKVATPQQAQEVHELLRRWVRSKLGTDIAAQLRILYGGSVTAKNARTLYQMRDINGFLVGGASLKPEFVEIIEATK
Triosephosphate isomerase, glycosomal (Trypanosoma cruzi), sequence (P52270 whole entry): as above

`O/N=C1/C=CC(C=Cc2ccc(Cl)cc2)=C/C1=N/O`: the inhibition in assay [1] is 25%; in [2], 73%. Also, the Ratio in assay [3] is more than 4. Besides, the outcome with Trypanosoma cruzi [4] was Active. Besides, the inhibition of growth at 25 µM in the assay on Trypanosoma cruzi [5] is 100%. Further, in the assay with Trypanosoma cruzi [6], the IC50 was determined as 5 µM.
Regarding `Cc1ccc(-c2nsc(=O)[nH]2)cc1`, the inhibition was found to be 98% in [1], 59% in [7] and 95% in assay [2]. In addition, the figures for the IC50 (in assay [8]; in the assay on Trypanosoma cruzi [9]) were 3.5 µM and more than 25 µM, respectively. Further, the inhibition of growth at 25 µM with Trypanosoma cruzi [4] came out at 0%.
On to `NC1=NS(=O)(=O)N=C(N)C1=Cc1ccc([N+](=O)[O-])o1`, for which the figures for the inhibition in assay [1] and in assay [2] were 99% and 100%, respectively. For the same compound, the IC50 in assay [8] was 20 µM; in the assay with Trypanosoma cruzi [9], 50 µM. Moreover, the Ratio in [3] was more than 4. Further, the inhibition of growth at 25 µM in the assay on Trypanosoma cruzi [4] was 22.2%.
Turning to `[O-][n+]1onc(-c2ccccc2)c1CNc1cccc2ccccc12`, the values for the inhibition in assay [1] and in assay [2] were 45% and 72%, respectively. Moreover, the IC50 in the assay with Trypanosoma cruzi [9] was more than 25 µM. For the same compound, the Ratio in assay [3] is more than 4. For the same compound, the inhibition of growth at 25 µM in the assay with Trypanosoma cruzi [4] was 24.7%.
On the same counts, the results for `CCOC(=O)c1nc(-c2ccccc2)ns1` are 69%, 87%, more than 25 µM, more than 4 and 25%.
As to `Cc1ccc(-c2nsc(S(=O)(=O)c3ccc(C)cc3)n2)cc1`, the inhibition was determined as 57% in assay [1] and 78% in [2]. Moreover, in the assay on Trypanosoma cruzi [9], the IC50 stood at 5 µM. The Ratio in assay [3] is more than 4. Besides, in the assay with Trypanosoma cruzi [4], the inhibition of growth at 25 µM was 100%.
Take `O/N=C1C=CC(/C=C/c2ccccc2)=CC/1=N/O`: the results for the inhibition in [1] and in [2] were 8% and 77%, respectively. For the same compound, the Ratio in assay [3] is more than 4. Besides, the result with Trypanosoma cruzi [4] was Active. The inhibition of growth at 25 µM in the assay on Trypanosoma cruzi [5] worked out at 100%. Moreover, the IC50 in the assay on Trypanosoma cruzi [6] is 4.7 µM.
For `O=C1C(=Cc2ccc([N+](=O)[O-])o2)C(=O)N(Cc2ccccc2)S(=O)(=O)N1Cc1ccccc1`, the inhibition was 82% in assay [1], 0% in assay [7] and 82% in assay [2]. Also, the figures for the IC50 (in [8]; in the assay on Trypanosoma cruzi [9]) were 13 µM and 50 µM, respectively. Further, in assay [3], the Ratio is more than 4. Further, the inhibition of growth at 25 µM in the assay with Trypanosoma cruzi [4] came to 20.8%.
With `O=c1oc(-c2ccccc2)ns1`, the inhibition in assay [1] worked out at 81%; in assay [7], 0%; in assay [2], 96%. For the same compound, the values for the IC50 (in assay [8]; in the assay with Trypanosoma cruzi [9]) were 10 µM and 22 µM, respectively. Further, the Ratio in assay [3] was more than 4. For the same compound, the inhibition of growth at 25 µM in the assay on Trypanosoma cruzi [4] stood at 59%.
As for `[O-][n+]1c2ccc(O)cc2[n+]([O-])c2cc(Cl)c(Cl)cc21`, the inhibition of growth at 25 µM in the assay on Trypanosoma cruzi [10], in the assay on Trypanosoma cruzi [4] and in the assay with Trypanosoma cruzi [5] was 100% each time. The inhibition in assay [1] was 73%; in assay [7], 0%; in assay [2] it was 84%. In addition, the IC50 turned out to be 26 µM in assay [8], 2.9 µM with Trypanosoma cruzi [9], 5.5 µM in the assay with Trypanosoma cruzi [11] and 2 µM in the assay on Trypanosoma cruzi [6]. In [3], the Ratio is more than 4.

As a reminder, the inhibition is the share of the control response that was lost under treatment. A lower inhibition goes with a weak effect.
